Assay results as given in ChEMBL document CHEMBL1629702, “Berberine-INF55 (5-nitro-2-phenylindole) hybrid antimicrobials: effects of varying the relative orientation of the berberine and INF55 components” (Antimicrob Agents Chemother, 2010).
Activity calls are given as the source filed them. The calls are words filed in the database; no cut-off is given here.

Key:
[1] = system: Staphylococcus aureus; test: Antibacterial activity against Staphylococcus aureus K2378 overexpressing NorA after 18 hrs by two fold serial dilution method; assay type: functional; conditions: K2378, 18 h
How it was run: (§1)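 Broth inoculated at 10⁵ cells/ml and serial 2-fold compound dilutions, run in triplicate. Incubated 18 h at 37°C, with growth read as absorbance at 600 nm. MIC is the lowest concentration giving complete growth inhibition.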

[2] = system: Staphylococcus aureus; test: Antibacterial activity against wild-type Staphylococcus aureus 8325-4 after 18 hrs by two fold serial dilution method; assay type: functional; conditions: 8325-4, 18 h; how it was run: as §1
[3] = system: Staphylococcus aureus; test: Antibacterial activity against NorA-deficient Staphylococcus aureus K1758 after 18 hrs by two fold serial dilution method; assay type: functional; conditions: K1758, 18 h; how it was run: as §1
[4] = system: Enterococcus faecalis; test: Antibacterial activity against Enterococcus faecalis infected in Caenorhabditis elegans assessed as organism survival at 8.6 uM; assay type: functional, organism-based
How it was run: (§2)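 Gravid glp-4(bn2) sek-1(km4) adults were bleached for eggs, hatched at 15°C for 2 days, then grown on E. coli HB101 at 25°C for 52 h. Sterile adults were infected on E. faecalis MMH594 lawns (kanamycin 80 μg/ml) for 15 h at 15°C. Worms were sorted 15 per well into 20% BHI, 60% M9, kanamycin, nystatin and 1% DMSO, then kept 5 days at 26.3°C. Survival was scored from bright-field images, with median survival (LT50) as the read-out.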

[5] = system: Staphylococcus aureus; test: Increase in ethidium bromide uptake in NorA-deficient Staphylococcus aureus K1758 at 3 uM by fluorescence assay; assay type: functional, organism-based
How it was run: (§3)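 S. aureus was grown at 37°C to OD600 1.5, washed in PBS, then energised for 1 h at 37°C in PBS with 10 mM dextrose (OD ~0.8). Cells were washed and diluted to OD ~0.3 in PBS. Hybrid or INF55 was added before ethidium bromide, all at 3 μM. Fluorescence was read at ex 530/em 600 nm, with cell-free compound background subtracted. At least triplicate.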

[6] = target: T1, Quinolone resistance protein NorA (Staphylococcus aureus) (UniProt P0A0J7); test: Inhibition of NorA in Staphylococcus aureus K2378 overexpressing NorA assessed as ethidium bromide uptake at 3 uM by fluorescence assay; how it was run: as §3
T1 sequence (whole entry): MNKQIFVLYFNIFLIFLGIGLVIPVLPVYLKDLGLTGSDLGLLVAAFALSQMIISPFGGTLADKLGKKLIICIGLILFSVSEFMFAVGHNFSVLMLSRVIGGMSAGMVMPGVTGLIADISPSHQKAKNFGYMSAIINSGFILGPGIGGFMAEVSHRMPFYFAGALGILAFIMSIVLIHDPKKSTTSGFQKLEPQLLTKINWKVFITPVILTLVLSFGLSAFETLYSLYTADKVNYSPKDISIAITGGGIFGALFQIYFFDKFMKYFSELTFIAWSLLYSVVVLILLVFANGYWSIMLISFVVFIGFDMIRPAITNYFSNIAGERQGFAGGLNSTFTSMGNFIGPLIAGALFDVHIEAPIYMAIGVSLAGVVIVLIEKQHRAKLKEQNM

[7] = target: T1, Quinolone resistance protein NorA (Staphylococcus aureus); test: Inhibition of NorA in Staphylococcus aureus 8325-4 assessed as ethidium bromide uptake at 3 uM by fluorescence assay; how it was run: as §3
[8] = system: Enterococcus faecalis; test: Antibacterial activity against Enterococcus faecalis infected in Caenorhabditis elegans assessed as organism survival at 20 uM; assay type: functional, organism-based; how it was run: as §2
[9] = target: T1, Quinolone resistance protein NorA (Staphylococcus aureus); test: Inhibition of NorA in Staphylococcus aureus 8325-4 assessed as increase in ethidium bromide uptake at 3 uM by fluorescence assay in presence of INF55; how it was run: as §3
[10] = system: Staphylococcus aureus; test: Increase in ethidium bromide uptake in NorA-deficient Staphylococcus aureus K1758 at 3 uM by fluorescence assay in presence of INF55; assay type: functional, organism-based; how it was run: as §3
[11] = target: T1, Quinolone resistance protein NorA (Staphylococcus aureus); test: Inhibition of NorA in Staphylococcus aureus K2378 overexpressing NorA assessed as ethidium bromide uptake at 3 uM by fluorescence assay in presence of INF55; how it was run: as §3
[12] = target: T1, Quinolone resistance protein NorA (Staphylococcus aureus); test: Inhibition of NorA in Staphylococcus aureus K2378 overexpressing NorA assessed as increase in ethidium bromide uptake at 3 uM by fluorescence assay in presence of INF55; how it was run: as §3
[13] = system: Staphylococcus aureus; test: Cellular uptake in NorA-deficient Staphylococcus aureus K1758 assessed as accumulation of compound at 3 uM by fluorescence assay; assay type: ADME, organism-based; conditions: in vivo
How it was run: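 K1758 (ΔnorA) cells grown at 37°C to OD600 1.5, washed twice in PBS, then energized 1 h at 37°C with aeration in PBS plus 10 mM dextrose at OD ~0.8. Cells washed again and diluted to OD ~0.3 in PBS. Compound added at 3 μM. DNA-binding fluorescence read at ex 355/em 517 nm, cell-free background subtracted, arbitrary units; ≥3 independent experiments.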

[14] = target: T1, Quinolone resistance protein NorA (Staphylococcus aureus); test: Inhibition of NorA in Staphylococcus aureus 8325-4 assessed as accumulation of compound at 3 uM by fluorescence assay
How it was run: (§4)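 S. aureus was grown at 37°C to OD600 1.5, washed, then energised for 1 h at 37°C in PBS with 10 mM dextrose. Cells were diluted to OD ~0.3 in PBS, and compounds (berberine ± INF55, or hybrids) were added at 3 μM each. DNA-binding fluorescence increase was followed at ex 355/em 517 nm, in arbitrary units, with background subtracted. At least three independent experiments.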

[15] = target: T1, Quinolone resistance protein NorA (Staphylococcus aureus); test: Inhibition of NorA in Staphylococcus aureus K2378 overexpressing NorA assessed as accumulation of compound at 3 uM by fluorescence assay; how it was run: as §4
[16] = target: T1, Quinolone resistance protein NorA (Staphylococcus aureus); test: Inhibition of NorA in Staphylococcus aureus 8325-4 assessed as assessed as accumulation of compound at 3 uM by fluorescence assay; how it was run: as §4
[17] = system: Staphylococcus aureus; test: Antibacterial activity against NorA-deficient Staphylococcus aureus K1758 after 18 hrs by two fold serial dilution method in presence of INF55; assay type: functional, organism-based
[18] = target: T1, Quinolone resistance protein NorA (Staphylococcus aureus); test: Inhibition of NorA in Staphylococcus aureus K2378 overexpressing NorA assessed as accumulation of Berberine at 3 uM by fluorescence assay in presence of INF55; how it was run: as §4
[19] = target: T1, Quinolone resistance protein NorA (Staphylococcus aureus); test: Inhibition of NorA in Staphylococcus aureus 8325-4 assessed as accumulation of Berberine at 3 uM by fluorescence assay in presence of INF55; how it was run: as §4
[20] = target: T1, Quinolone resistance protein NorA (Staphylococcus aureus); test: Inhibition of NorA in Staphylococcus aureus K2378 overexpressing NorA assessed as decrease in Berberine MIC
[21] = target: T1, Quinolone resistance protein NorA (Staphylococcus aureus); test: Inhibition of NorA in Staphylococcus aureus 8325-4 assessed as decrease in Berberine MIC

SMILES	MIC [1] [µM]	MIC [2] [µM]	MIC [3] [µM]	Activity [5]	inhibition [6]	inhibition [7]	Activity [8]	inhibition [9]	Activity [10]	inhibition [11]	inhibition [12]	also measured
COc1ccc2c(Cc3ccccc3-c3cc4cc([N+](=O)[O-])ccc4[nH]3)c3[n+](cc2c1OC)CCc1cc2c(cc1-3)OCO2	18.8	9.4	9.4									
CN[C@H](CC(C)C)C(=O)N[C@H]1C(=O)N[C@@H](CC(N)=O)C(=O)N[C@H]2C(=O)N[C@H]3C(=O)N[C@H](C(=O)N[C@H](C(=O)O)c4cc(O)cc(O)c4-c4cc3ccc4O)[C@H](O)c3ccc(c(Cl)c3)Oc3cc2cc(c3O[C@@H]2O[C@H](CO)[C@@H](O)[C@H](O)[C@H]2O[C@H]2C[C@](C)(N)[C@H](O)[C@H](C)O2)Oc2ccc(cc2Cl)[C@H]1O												Activity [4]: Active
COc1ccc2c(Cc3cccc(-c4cc5cc([N+](=O)[O-])ccc5[nH]4)c3)c3[n+](cc2c1OC)CCc1cc2c(cc1-3)OCO2	20.1	20.1	20.1	Active	Active	Active	Active	Active	Active	inactive	Active	
COc1ccc2c(Cc3ccc(-c4cc5cc([N+](=O)[O-])ccc5[nH]4)cc3)c3[n+](cc2c1OC)CCc1cc2c(cc1-3)OCO2	40.2	40.2	20.1	Active	Active	Active	Active	Active	Active	inactive	Active	
COc1ccc2cc3[n+](cc2c1OC)CCc1cc2c(cc1-3)OCO2.[Cl-] [BERBERINE CHLORIDE]	> 650	325	40									Drug uptake [13]: Active; inhibition [14]: inactive; inhibition [15]: inactive; inhibition [16]: Active; Activity [17]: Active; inhibition [18]: Active; inhibition [19]: Active; Activity [20]: Active; Activity [21]: Active
